ChEMBL document CHEMBL1133632, “A new class of antituberculosis agents” (2000)
≈ marks a conversion by molar mass, not a printed value.

Test system: Mycobacterium tuberculosis
Assay: Activity against Mycobacterium tuberculosis (H37Rv) using the standard BACTEC radiometric growth assay
Type: functional
Conditions: not given
How it was run: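 BACTEC radiometric MIC against M. tuberculosis H37Rv. Compounds in DMSO (1 mg/mL stock), final 50, 25, 12.5, 6.25, 3.0, 1.5 µg/mL. Inoculum 0.1 mL of a 1.0 McFarland suspension. Controls: DMSO direct control and 1:100 organism dilution. Incubated 37 °C, growth index read daily until the 1:100 control reached 30. MIC = lowest concentration with 1-day GI change below the 1:100 control.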

| Structure (SMILES) | MIC [µg/mL] |
| --- | --- |
| CCCCCCCCC[S+]([O-])CC(N)=O (single isomer, unassigned) | 25 (≈ 107 µM) |

Same assay, conditions: Mycobacterium tuberculosis; read-out: MIC

| Structure (SMILES) | MIC [µg/mL] |
| --- | --- |
| CCCCCCCCC[S+]([O-])CC(N)=O (racemic) | 25 (≈ 107 µM) |
| NNC(=O)c1ccncc1 [ISONIAZID] | 0.1 (≈ 0.729 µM) |
| CCCCCCCCS(=O)(=O)CC(=O)OCc1ccccc1 | 12.5 (≈ 38.3 µM) |
| CCCCCCCCCCP(=O)([O-])CC(N)=O.[K+] | > 50 |
| CCCCCCCCCCSCC(N)=O | 25 (≈ 108 µM) |
| CCCCCCCCS(=O)(=O)CC(N)=O | 6.25 (≈ 26.6 µM) |
| NC(=O)CS(=O)(=O)CCCCCc1ccccc1 | 12.5 (≈ 46.4 µM) |
| CCCCCCCS(=O)(=O)CC(N)=O | > 25 |
| CCCCCCCCC[S+]([O-])CC(=O)OC (single isomer, unassigned) | > 25 |
| CN[C@@H]1[C@H](O[C@H]2[C@H](O[C@H]3[C@H](O)[C@@H](O)[C@H](N=C(N)N)[C@@H](O)[C@@H]3N=C(N)N)O[C@@H](C)[C@]2(O)C=O)O[C@@H](CO)[C@H](O)[C@H]1O [STREPTOMYCIN] | 2 (≈ 3.44 µM) |
| CCCCCCCCCCS(=O)(=O)CC(N)=O | 1.5 (≈ 5.69 µM) |
| CC(C)CCCCCCCS(=O)(=O)CC(N)=O | 1.5 (≈ 5.69 µM) |
| CCCCCCCCS(=O)(=O)CC(=O)OC | > 25 |
| NC(=O)CS(=O)(=O)CCCCc1ccccc1 | > 25 |
| CCCCCCCCCCCCS(=O)(=O)CC(N)=O | 12.5 (≈ 42.9 µM) |
| CCCCCCCCS(=O)(=O)NC(N)=O | > 25 |
| CCCCCCCCCCS(=O)(=O)C(C)C(N)=O (stereo unspecified) | > 25 |
| CCCCCCCCC[S+]([O-])CC(=O)OC (racemic) | > 25 |
| C=C/C(C)=C/[C@@]1(C)SC(=O)C(C)=C1O [THIOLACTOMYCIN] | 25 (≈ 119 µM) |
| CCCCCCC/C=C/S(=O)(=O)CC(N)=O | 12.5 (≈ 50.5 µM) |

| Structure (SMILES) | MIC [µg/mL] |
| --- | --- |
| CCCCCCCCCS(=O)(=O)CC(N)=O | 3 (≈ 12 µM) |
| CCCCCCCC[S+]([O-])CC(=O)OC (stereo unspecified) | 12.5 (≈ 53.3 µM) |
| NC(=O)c1cnccn1 [PYRAZINAMIDE] | 100 (≈ 812 µM) |
| NC(=O)CS(=O)(=O)CCCCCCc1ccccc1 | 12.5 (≈ 44.1 µM) |
| CCCCCCCCCC[S+]([O-])CC(N)=O (stereo unspecified) | 6.25 (≈ 25.3 µM) |
| CCCCCCCCCCOCC(N)=O | > 25 |
| CCCCCCCCS(=O)(=O)NS(C)(=O)=O | > 25 |
| CCCCCCCCS(=O)(=O)CC(=O)O | > 25 |
| CC[C@@H](CO)NCCN[C@@H](CC)CO [ETHAMBUTOL] | 2 (≈ 9.79 µM) |
| CCOCCOCCS(=O)(=O)CC(N)=O | > 25 |
| CCCCCCCCCCS(=O)(=O)CCC(N)=O | > 25 |
| CCCCCCC/C=C\S(=O)(=O)CC(N)=O | 12.5 (≈ 50.5 µM) |
| CCCCCCCCC[S@@+]([O-])CC(N)=O | 25 (≈ 107 µM) |
| C/C=C/C/C=C/CCC(=O)[C@H]1O[C@H]1C(N)=O [CERULENIN] | 1.5 (≈ 6.72 µM) |
| CCCCCCCCS(=O)(=O)NS(N)(=O)=O | > 25 |
| CCCCCCCC[S+]([O-])CC(=O)OCc1ccccc1 (stereo unspecified) | 6.25 (≈ 20.1 µM) |
| CCCCCCCCCCCCCCCCCCS(=O)(=O)CC(N)=O | > 50 |
| CC(C)CCCC(C)CCS(=O)(=O)CC(N)=O (stereo unspecified) | 6.25 (≈ 23.7 µM) |
| CCCCCCS(=O)(=O)CC(N)=O | > 50 |
| CO[C@H]1/C=C/O[C@@]2(C)Oc3c(C)c(O)c4c(O)c(c(/C=N/N5CCN(C)CC5)c(O)c4c3C2=O)NC(=O)/C(C)=C\C=C\[C@H](C)[C@H](O)[C@@H](C)[C@@H](O)[C@@H](C)[C@H](OC(C)=O)[C@@H]1C [RIFAMPIN] | 2 (≈ 2.43 µM) |
